Experimental data from ChEMBL document CHEMBL4004807 (J Med Chem, 2017).
Activity calls are given as the source filed them. The calls are words filed in the database; no cut-off is given here.

Columns and labels:
[1] = Selectivity ratio of EC50 for recombinant rat IP receptor expressed in CHO-K1 cells to EC50 for recombinant human IP receptor expressed in CHO-K1 cells; format: cell-based
Prostacyclin receptor [2] = target: T1, Prostacyclin receptor (Homo sapiens, UniProt P43119); test: Ratio of IC50 for IP receptor in human primary platelets to EC50 for recombinant human IP receptor expressed in CHO-K1 cells; format: cell-based
[3] = target: Prostaglandin E2 receptor EP2 subtype (Homo sapiens) (UniProt P43116); test: Agonist activity at recombinant human EP2 receptor expressed in CHO-K1 cells assessed as increase in intracellular cAMP level up to 10 uM after 1 hr incubation by HTRF method; format: functional, cell-based
Rattus norvegicus [4] = test: Inhibition of right ventricle hypertrophic response in Sprague-Dawley rat monocrotaline model of pulmonary arterial hypertension assessed as reduction of MCT-induced increase in ratio of right ventricular weight to left ventricle plus septum weight administered via oral gavage twice daily for 21 consecutive days starting 24 hrs after monocrotaline challenge; format: functional
In short: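 Male rats given 60 mg/kg monocrotaline sc on day 1 (sham: saline) under 30 mg/kg ip pentobarbital; from next day for 20 days dosed by oral gavage twice daily at 10 or 30 mg/kg in 20% HPBCD in saline (vehicle control). Day 21: RV/(LV+S) weights; mPAP via catheter under 60 mg/kg pentobarbital (30 mg/kg group, n = 5); H&E lung sections, 5 animals/group.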

[5] = target: T2, Prostaglandin E2 receptor EP3 subtype (Homo sapiens, UniProt P43115); test: Agonist activity at recombinant human EP3v6 receptor expressed in melanophores assessed as induction of pigment redistribution up to 10 uM after 90 mins; conditions: 1.5 h
T2 sequence (P43115 whole entry): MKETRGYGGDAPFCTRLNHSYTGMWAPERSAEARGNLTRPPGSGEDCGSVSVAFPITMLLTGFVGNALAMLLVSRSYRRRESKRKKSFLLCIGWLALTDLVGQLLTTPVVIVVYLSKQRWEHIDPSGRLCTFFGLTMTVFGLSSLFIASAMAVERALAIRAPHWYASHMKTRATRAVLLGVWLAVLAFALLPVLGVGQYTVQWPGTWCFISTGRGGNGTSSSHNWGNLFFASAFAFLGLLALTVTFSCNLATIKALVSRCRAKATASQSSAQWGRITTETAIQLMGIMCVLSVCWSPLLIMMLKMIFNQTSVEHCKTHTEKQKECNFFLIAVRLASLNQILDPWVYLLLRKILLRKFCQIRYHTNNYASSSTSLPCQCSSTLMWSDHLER
In short: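 Melanophores electroporated with 20 μg human EP3v6 plasmid per 400 μL cells, grown 48 h at 27 °C. Assay buffer 0.7× PBS pH 7.3 with 20 nM melatonin to aggregate pigment, 90 min at room temperature, 650 nm baseline; compounds added (10-point, 5-fold dilutions, top 10 μM final), 90 min room temperature, absorbance reread.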

Prostacyclin receptor [6] = target: T1, Prostacyclin receptor; test: Agonist activity at IP receptor in PAH patient-derived primary pulmonary arterial smooth muscle cells assessed as induction of cAMP levels after 1 hr by HTRF method; format: functional
[7] = target: Prostaglandin E2 receptor EP4 subtype (Homo sapiens) (UniProt P35408); test: Agonist activity at recombinant human EP4 receptor expressed in CHO-K1 cells assessed as increase in intracellular cAMP level up to 10 uM after 1 hr incubation by HTRF method; format: functional, cell-based
[8] = Volume of distribution at steady state in Sprague-Dawley rat at 2 mg/kg, iv or 10 mg/kg, po; format: ADME, organism-based; conditions: in vivo
Rattus norvegicus [9] = test: AUC (0 to infinity) in Sprague-Dawley rat at 10 mg/kg, po; format: ADME, organism-based; design: dose 10 mg/kg, route oral, time infinity; conditions: in vivo
In short: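 Sprague-Dawley rats, single oral dose of 10.0 mg/kg; AUC0-inf from plasma concentrations.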

[10] = Total clearance in Sprague-Dawley rat plasma at 2 mg/kg, iv or 10 mg/kg, po; format: ADME, organism-based
[11] = target: T3, Prostaglandin D2 receptor (Homo sapiens, UniProt Q13258); test: Agonist activity at recombinant human DP1 receptor expressed in CHO-K1 cells assessed as increase in intracellular cAMP level after 1 hr incubation by HTRF method; format: functional, cell-based
T3 sequence (Q13258 whole entry): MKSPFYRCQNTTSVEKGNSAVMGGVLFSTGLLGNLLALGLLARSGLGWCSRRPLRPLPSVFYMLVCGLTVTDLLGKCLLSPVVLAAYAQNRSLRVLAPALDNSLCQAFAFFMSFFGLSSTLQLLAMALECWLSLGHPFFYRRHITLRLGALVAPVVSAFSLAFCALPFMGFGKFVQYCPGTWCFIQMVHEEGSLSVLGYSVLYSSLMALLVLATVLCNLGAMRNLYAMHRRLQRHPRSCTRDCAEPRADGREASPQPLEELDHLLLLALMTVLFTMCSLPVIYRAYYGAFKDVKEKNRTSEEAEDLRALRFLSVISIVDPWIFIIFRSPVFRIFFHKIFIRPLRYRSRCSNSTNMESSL
In short: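 CHO-K1 clonal line stably expressing DP1 at minimal level; HTRF cAMP assay, 1 h incubation at room temperature, time-resolved fluorescence read-out.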

Prostacyclin receptor [12] = target: T1, Prostacyclin receptor; test: Agonist activity at recombinant human IP receptor expressed in CHO-K1 cells assessed as increase in intracellular cAMP level after 1 hr incubation by HTRF method; format: functional, cell-based
In short: (§1)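 CHO-K1 clonal lines stably expressing IP at minimal levels; cells in PBS with 1 mM IBMX and 0.2% BSA, 200 000 cells/mL. 10-point, 5-fold DMSO serial dilution, top 10 μM; 1 h at room temperature, then HTRF cAMP-D2 and cryptate reagents in lysis buffer, 1 h, time-resolved fluorescence.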

Prostacyclin receptor [13] = target: Prostacyclin receptor (Rattus norvegicus, UniProt P43253); test: Agonist activity at recombinant rat IP receptor expressed in CHO-K1 cells assessed as increase in intracellular cAMP level after 1 hr incubation by HTRF method; format: functional, cell-based; in short: as §1
Plasma = test: Drug level in bile-duct cannulated rat plasma treated with 2-(((1r,4r)-4-(((4-chlorophenyl)(phenyl)carbamoyloxy)methyl)cyclohexyl)methoxy)acetic acid; format: ADME, cell-free

T1 sequence (P43119 whole entry): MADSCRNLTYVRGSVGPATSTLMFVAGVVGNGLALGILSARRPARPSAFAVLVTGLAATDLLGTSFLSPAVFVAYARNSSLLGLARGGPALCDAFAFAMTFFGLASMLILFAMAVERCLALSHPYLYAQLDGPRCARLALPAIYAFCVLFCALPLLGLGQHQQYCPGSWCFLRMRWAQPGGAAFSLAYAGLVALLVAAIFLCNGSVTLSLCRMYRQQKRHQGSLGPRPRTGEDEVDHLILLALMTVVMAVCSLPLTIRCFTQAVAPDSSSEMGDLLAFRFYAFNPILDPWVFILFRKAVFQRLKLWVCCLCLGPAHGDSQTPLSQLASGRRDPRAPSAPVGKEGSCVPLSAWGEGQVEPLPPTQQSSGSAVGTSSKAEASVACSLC
Prostacyclin receptor (Rattus norvegicus, UniProt P43253), sequence (P43253 whole entry): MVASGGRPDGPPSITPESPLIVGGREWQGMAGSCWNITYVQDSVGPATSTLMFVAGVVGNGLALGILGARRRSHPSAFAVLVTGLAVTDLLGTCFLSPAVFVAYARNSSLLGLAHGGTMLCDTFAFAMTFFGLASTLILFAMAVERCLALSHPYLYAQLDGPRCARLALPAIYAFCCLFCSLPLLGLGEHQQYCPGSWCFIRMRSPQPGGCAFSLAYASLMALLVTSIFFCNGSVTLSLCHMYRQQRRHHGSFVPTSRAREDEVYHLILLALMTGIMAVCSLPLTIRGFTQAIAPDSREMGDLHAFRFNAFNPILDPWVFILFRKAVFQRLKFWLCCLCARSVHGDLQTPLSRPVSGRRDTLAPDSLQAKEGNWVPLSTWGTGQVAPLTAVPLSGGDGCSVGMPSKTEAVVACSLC
Prostaglandin E2 receptor EP2 subtype (Homo sapiens), sequence (P43116 whole entry): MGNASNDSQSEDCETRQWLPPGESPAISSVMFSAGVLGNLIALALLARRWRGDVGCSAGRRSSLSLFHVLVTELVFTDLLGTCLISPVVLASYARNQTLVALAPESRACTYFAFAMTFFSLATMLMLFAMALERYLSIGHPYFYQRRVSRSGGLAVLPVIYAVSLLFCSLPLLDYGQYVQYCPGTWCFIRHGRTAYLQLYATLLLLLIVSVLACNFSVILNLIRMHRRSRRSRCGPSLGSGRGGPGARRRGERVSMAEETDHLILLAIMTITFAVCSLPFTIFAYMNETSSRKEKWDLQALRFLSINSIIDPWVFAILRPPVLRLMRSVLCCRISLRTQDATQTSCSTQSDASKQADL
Prostaglandin E2 receptor EP4 subtype (Homo sapiens), sequence (P35408 whole entry): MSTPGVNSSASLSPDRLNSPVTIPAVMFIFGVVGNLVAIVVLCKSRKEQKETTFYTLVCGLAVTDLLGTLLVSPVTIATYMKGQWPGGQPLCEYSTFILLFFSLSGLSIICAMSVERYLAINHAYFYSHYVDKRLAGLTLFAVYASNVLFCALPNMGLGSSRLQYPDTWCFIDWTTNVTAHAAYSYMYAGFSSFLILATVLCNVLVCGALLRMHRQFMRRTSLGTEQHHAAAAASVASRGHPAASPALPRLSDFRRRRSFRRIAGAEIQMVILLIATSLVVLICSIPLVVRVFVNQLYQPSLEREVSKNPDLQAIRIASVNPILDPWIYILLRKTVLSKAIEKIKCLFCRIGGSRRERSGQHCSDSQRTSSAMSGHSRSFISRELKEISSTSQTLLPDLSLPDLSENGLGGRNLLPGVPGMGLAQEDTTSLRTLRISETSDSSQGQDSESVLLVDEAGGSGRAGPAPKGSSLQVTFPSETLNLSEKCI

Row | Compound | Ratio IC50/EC50 (Prostacyclin receptor [2]) | Ratio EC50 [1] | other results
1 | O=C(O)COC[C@H]1CC[C@H](COC(=O)N(c2ccccc2)c2cccc(F)c2)CC1 | 2 to 10 | 10 to 30 | Activity [3]: inactive; inhibition (Rattus norvegicus [4]): Dose-dependent effect; Activity [5]: Active; Activity (Prostacyclin receptor [6]): Active; Activity [7]: inactive; Vd [8]: 2.74 L/kg; AUC (Rattus norvegicus [9]): 7900 ng·h/mL; clearance [10]: 20 mL/min/kg
2 | O=C(O)COC[C@H]1CC[C@H](COC(=O)N(c2ccc(F)cc2)c2cccc(F)c2)CC1 | 2 to 10 | 10 to 30 | –
3 | O=C(O)COC[C@H]1CC[C@H](COC(=O)N(c2cccc(F)c2)c2ccc(Cl)c(F)c2)CC1 | 2 to 10 | 10 to 30 | –
4 | O=C(O)COC[C@H]1CC[C@H](COC(=O)N(c2ccc(F)cc2)c2ccc(F)cc2)CC1 | 2 to 10 | 10 to 30 | –
5 | CC(C)N(CCCCOCC(=O)NS(C)(=O)=O)c1cnc(-c2ccccc2)c(-c2ccccc2)n1 [SELEXIPAG] | 2 to 10 | 10 to 30 | EC50 [11]: 100 nM; EC50 (Prostacyclin receptor [12]): 6 nM; EC50 (Prostacyclin receptor [13]): 200 nM
6 | O=C(O)COC[C@H]1CC[C@H](COC(=O)N(c2ccccc2)c2ccc(F)c(F)c2)CC1 | 2 to 10 | 10 to 30 | Vd [8]: 1.1 L/kg; AUC (Rattus norvegicus [9]): 4500 ng·h/mL; clearance [10]: 10 mL/min/kg
7 | O=C(COC[C@H]1CC[C@H](COC(=O)N(c2ccc(O)cc2)c2ccc(Cl)cc2)CC1)NCCS(=O)(=O)O | – | – | Drug metabolism (Plasma): Metabolite_Detected
8 | CC#CCC(C)[C@H](O)/C=C/[C@@H]1[C@H]2C/C(=C/CCCC(=O)O)C[C@H]2C[C@H]1O (stereo partly drawn) [ILOPROST] | – | – | Activity [5]: Active

The next lines start with results.

Row | Ratio IC50/EC50 (Prostacyclin receptor [2]) | Compound | Ratio EC50 [1] | other results
9 | 2 to 10 | Cc1ccc(N(C(=O)OC[C@H]2CC[C@H](COCC(=O)O)CC2)c2ccccc2)cc1 | 10 to 30 | –
10 | 2 to 10 | O=C(O)COC[C@H]1CC[C@H](COC(=O)N(c2ccccc2)c2ccccc2)CC1 | 10 to 30 | –
11 | 2 to 10 | COc1cccc(N(C(=O)OC[C@H]2CC[C@H](COCC(=O)O)CC2)c2ccccc2)c1 | 10 to 30 | Vd [8]: 6.3 L/kg; AUC (Rattus norvegicus [9]): 1900 ng·h/mL
12 | 2 to 10 | COc1ccc(N(C(=O)OC[C@H]2CC[C@H](COCC(=O)O)CC2)c2cccc(F)c2)cc1 | 10 to 30 | –
